This is an account of results in ChEMBL document CHEMBL2046322, “Discovery of 1,3-Diaminobenzenes as Selective Inhibitors of Platelet Activation at the PAR1 Receptor” (ACS Med Chem Lett, 2012).

Series [1] deals with T1, Proteinase-activated receptor 1 (Homo sapiens) (UniProt P25116).
T1 sequence (whole entry): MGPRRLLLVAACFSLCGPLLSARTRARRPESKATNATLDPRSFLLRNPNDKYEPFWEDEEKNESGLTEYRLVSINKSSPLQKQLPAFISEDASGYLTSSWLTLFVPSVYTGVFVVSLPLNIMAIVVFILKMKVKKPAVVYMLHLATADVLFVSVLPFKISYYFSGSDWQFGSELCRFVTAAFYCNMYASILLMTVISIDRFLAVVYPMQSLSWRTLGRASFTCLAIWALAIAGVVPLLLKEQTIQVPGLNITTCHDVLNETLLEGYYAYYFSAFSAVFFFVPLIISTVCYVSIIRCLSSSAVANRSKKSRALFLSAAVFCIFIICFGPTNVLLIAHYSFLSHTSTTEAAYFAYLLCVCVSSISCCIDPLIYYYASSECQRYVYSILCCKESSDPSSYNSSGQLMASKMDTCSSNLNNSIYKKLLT
Description: Inhibition of SFLLRN-NH2-stimulated PAR1-mediated platelet activation in […] assessed as surface expression of P-selectin at 10 uM after 20 mins by flow cytometry. Format: cell-based. A general note: In flow cytometry, cells or beads pass a laser one at a time.

Series [2] concerns Plasma. Description: Plasma protein binding in mouse. The format is ADME, cell-free.
Series [3] deals with Plasma. Description: Metabolic stability in human plasma assessed as compound remaining at 5 uM after 5 hrs. Format: ADME, cell-free. An outline of the steps: (§1)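 Compound incubated in human or mouse plasma; stability reported as percent remaining after 5 h.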
Series [4] deals with Plasma. Description: Metabolic stability in mouse plasma assessed as compound remaining at 5 uM after 5 hrs. The format is ADME, cell-free. An outline of the steps: as §1
For series [5], the system named is Plasma. Description: Plasma protein binding in human. The format is ADME, cell-free.
Series [6] has as its target T2, Proteinase-activated receptor 1 (Homo sapiens, UniProt P25116).
T2 sequence (P25116 whole entry): T1 sequence (whole entry)
Description: Inhibition of SFLLRN-NH2-stimulated PAR1-mediated platelet activation in […] assessed as surface expression of P-selectin after 20 mins by flow cytometry. Set-up: species or system Plasma.

By inhibition is commonly meant how much of the control response was suppressed. By IC50 is commonly meant the midpoint of a concentration-inhibition curve.

On to `CCS(=O)(=O)N1CCCc2ccc(NC(=O)c3ccccc3Br)cc21`, for which, in series [1], the inhibition was 26%. In addition, the PPB is listed as 96% with Plasma [2] and 98% in the series on Plasma [5]. The figures for the Stability in the series with Plasma [3] and in the series on Plasma [4] were greater than 99% and 97%, respectively.

With `CCCC(=O)Nc1cccc(NC(=O)c2cccc(-c3ccccc3)c2)c1`, in series [1], the inhibition came to 98%. The IC50 in series [6] came to 2200 nM.

Turning to `O=C(Nc1cccc(N2CCCCC2=O)c1)c1ccccc1Br`, the inhibition in series [1] is 9%. The PPB is 72% in the series on Plasma [2] and 82% in the series on Plasma [5]. Besides, the Stability is recorded as 94% in the series on Plasma [3] and 82% in the series with Plasma [4].

For the molecule `CCCC(=O)Nc1cccc(NC(=O)c2cnc3ccccc3c2)c1`, the inhibition in series [1] was 10%.

For `CCCC(=O)Nc1cccc(NC(=O)c2ccccc2OC(F)(F)F)c1`, the inhibition in series [1] was greater than 99%. Moreover, in series [6], the IC50 amounted to 710 nM.

Turning to `CCCC(=O)Nc1cccc(NC(=O)c2ccccc2S(C)(=O)=O)c1`, the inhibition in series [1] was determined as 21%.

Turning to `O=C(Nc1cccc(NC(=O)c2ccccc2Br)c1)c1ccccc1`, the inhibition in series [1] came out at 67%.

Turning to `CCCC(=O)Nc1cccc(NC(=O)c2cc(F)ccc2Br)c1`, the inhibition in series [1] was greater than 99%. Besides, the IC50 in series [6] was found to be 600 nM.

`CCCC(=O)Nc1ccc(Cl)c(NC(=O)c2ccccc2Br)c1`: the inhibition in series [1] is 35%.

As to `O=C(Nc1cccc(N2CCCS2(=O)=O)c1)c1ccccc1Br`, the inhibition in series [1] stood at 8%. Besides, the PPB in the series on Plasma [2] amounted to 76%. Also, the Stability in the series with Plasma [3] is on record as greater than 99%; with Plasma [4] it was 98%.

With `CCCNC(=O)c1cccc(NC(=O)c2ccccc2Cl)c1`, the inhibition in series [1] amounted to 99%. The IC50 in series [6] was found to be 1800 nM.

Turning to `CCCC(=O)Nc1cccc(NC(=O)c2cccc(NC(C)=O)c2)c1`, the inhibition in series [1] was found to be 55%.

As for `CCCC(=O)Nc1cccc(NC(=O)c2ccccc2-c2ccccc2)c1`, in series [1], the inhibition is less than 1%.

Consider `CCCC(=O)Nc1cccc(NC(=O)c2ccc(F)cc2)c1`, for which the inhibition in series [1] is 85%.

`O=C(Nc1cccc(NC(=O)C2CCCC2)c1)c1ccccc1Br`: the inhibition in series [1] was 91%. Further, the Stability in the series on Plasma [4] was determined as 26%. Moreover, in series [6], the IC50 stood at 520 nM.

`CCCC(=O)Nc1cccc(C(=O)Nc2ccccc2Cl)c1`: in series [1], the inhibition came to 67%.

Take `CCCC(=O)Nc1cccc(NC(=O)c2ccc(C)cc2)c1`: in series [1], the inhibition came out at 25%.

As for `CCCC(=O)Nc1cccc(NC(=O)c2ccccc2Cl)c1`, the inhibition in series [1] was greater than 99%. Also, the IC50 in series [6] came out at 1100 nM.

With `CCCC(=O)Nc1cccc(NC(=O)c2ccccc2C)c1`, the inhibition in series [1] amounted to 98%. The IC50 in series [6] stood at 770 nM.

In the case of `CCCCS(=O)(=O)Nc1cccc(NC(=O)c2ccccc2Br)c1`, in series [1], the inhibition came out at 31%. The Stability is given as 97% in the series on Plasma [3] and greater than 99% in the series on Plasma [4].

With `CCCC(=O)Nc1cccc(NC(=O)c2ccccc2OC)c1`, the inhibition in series [1] is 50%.

For the molecule `CCCC(=O)Nc1cccc(NC(=O)c2cccc(Cl)c2Cl)c1`, in series [1], the inhibition came to 99%. In addition, the IC50 in series [6] is 3120 nM.

`CCCC(=O)Nc1cccc(NC(=O)c2cccc(C)c2)c1`: in series [1], the inhibition turned out to be 88%.

As to `CCCC(=O)Nc1cccc(NCc2ccccc2Br)c1`, in series [1], the inhibition came out at 60%. The figures for the Stability with Plasma [3] and in the series on Plasma [4] were 73% and 1%, respectively.

On to `CCCC(=O)Nc1cccc(NC(=O)c2c(Cl)cccc2Br)c1`, for which the inhibition in series [1] is greater than 99%. Besides, in series [6], the IC50 was found to be 2280 nM.

As to `CC(=O)Nc1cccc(NC(=O)c2ccccc2Cl)c1`, the inhibition in series [1] came out at 35%.

For `CCCC(=O)Nc1cccc(NC(=O)c2cccnc2)c1`, the inhibition in series [1] is less than 1%.

As for `CC(C)C(=O)Nc1cccc(NC(=O)c2ccccc2Br)c1`, the inhibition in series [1] came to 88%. Besides, the Stability with Plasma [4] worked out at 83%. For the same molecule, the half-maximal inhibitory concentration (IC50) in series [6] is 1410 nM.

Regarding `CCC(=O)Nc1cccc(NC(=O)c2ccccc2C)c1C`, the inhibition in series [1] stood at 5%.

On to `CCC(C)(C)C(=O)Nc1cccc(NC(=O)c2ccccc2Br)c1`, for which the inhibition in series [1] was determined as 21%. The Stability in the series with Plasma [3] and in the series with Plasma [4] was greater than 99% throughout. Further, the PPB in the series on Plasma [5] is 95%.

For the molecule `CCCC(=O)Nc1cccc(NC(=O)c2ccc(Cl)cc2)c1`, the inhibition in series [1] is 80%.

With `CC(=O)N1CCCc2ccc(NC(=O)c3ccccc3Br)cc21`, the inhibition in series [1] is 10%. The molecule also had a PPB with Plasma [2] of 89%. Moreover, the Stability in the series on Plasma [3] is given as 92%; in the series with Plasma [4], 71%.

Regarding `CCCC(=O)Nc1cccc(NC(=O)c2ccc(OC)cc2)c1`, the inhibition in series [1] turned out to be 15%.

With `CC(C)CNC(=O)c1coc(NC(=O)c2ccccc2Br)n1`, the inhibition in series [1] was less than 1%.

For `CCCC(=O)Nc1cccc(NC(=O)c2cccc([N+](=O)[O-])c2)c1`, the inhibition in series [1] amounted to 55%.

In the case of `CCCC(=O)Nc1cccc(NC(=O)c2ccc(C(F)(F)F)cc2)c1`, the inhibition in series [1] was found to be 30%.

Consider `CCCC(=O)Nc1ccc2nc(-c3ccccc3Br)[nH]c2c1`, for which the inhibition in series [1] was determined as 39%.

As for `Cc1ccccc1C(=O)Nc1cccc(NC(=O)Cc2ccc(Cl)cc2)c1`, the inhibition in series [1] stood at 40%.

With `CCCC(=O)Nc1cccc(NC(=O)c2c(C)cccc2C)c1`, the inhibition in series [1] was determined as 98%. Besides, in series [6], the IC50 stood at 3000 nM.

In the case of `CCCC(=O)Nc1cccc(NC(=O)c2ccccc2C(=O)N(C)C)c1`, the inhibition in series [1] is 48%.

Regarding `CCCC(=O)Nc1cccc(NC(=O)c2cccc(C#N)c2)c1`, the inhibition in series [1] came to 70%.

On to `O=C(Nc1ccnc(NC(=O)c2ccccc2Br)c1)c1ccccc1`, for which the inhibition in series [1] turned out to be 11%.

`CCCC(=O)Nc1cccc(NC(=O)c2cccc(S(C)(=O)=O)c2)c1`: the inhibition in series [1] worked out at 25%.

As to `CCCC(=O)Nc1cccc(NC(=O)c2cc(C)ccc2Br)c1`, the inhibition in series [1] is greater than 99%. In addition, in series [6], the IC50 came out at 480 nM.

Take `CCCC(=O)Nc1ccc(NC(=O)c2ccccc2Br)cc1`: the inhibition in series [1] stood at 1%.

As to `CCCC(=O)Nc1cccc(NC(=O)c2ccco2)c1`, in series [1], the inhibition came out at 30%.

For `CCCC(=O)Nc1cccc(NC(=O)c2ccccc2F)c1`, the inhibition in series [1] turned out to be 99%. For the same molecule, the IC50 in series [6] was 970 nM.

As for `CCCC(=O)Nc1cccc(NC(=O)c2ccc(S(C)(=O)=O)cc2)c1`, the inhibition in series [1] was determined as 10%.

In the case of `CCCC(=O)Nc1cccc(NC(=O)c2ccc(F)cc2Br)c1`, the inhibition in series [1] was greater than 99%. Besides, the half-inhibitory concentration (IC50) in series [6] is 390 nM.

In the case of `CCCCC(=O)Nc1cccc(NC(=O)c2ccccc2Br)c1`, the inhibition in series [1] is less than 1%.

`CCCC(=O)Nc1cccc(NC(=O)c2ccccc2)c1`: the inhibition in series [1] was 64%.

`CCCC(=O)Nc1cccc(NC(=O)c2cc(Cl)ccc2Br)c1`: the inhibition in series [1] was determined as 68%. The 50% inhibitory concentration (IC50) in series [6] was determined as 380 nM.

In the case of `CCCC(=O)Nc1cccc(NC(=O)c2ccccc2CC)c1`, the inhibition in series [1] was greater than 99%. The IC50 in series [6] is 520 nM.

`CCCC(=O)Nc1cccc(NC(=O)c2ccccc2C(F)(F)F)c1`: the inhibition in series [1] was found to be 99%. Moreover, the IC50 in series [6] is 1290 nM.

`O=C(Nc1cc(NC(=O)C2CCCC2)ccn1)c1ccccc1Br`: in series [1], the inhibition was less than 1%.

For `CCCC(=O)Nc1ccnc(NC(=O)c2ccccc2Br)c1`, the inhibition in series [1] was less than 1%.

`CCCC(=O)Nc1cccc(N(C)C(=O)c2ccccc2Br)c1`: the inhibition in series [1] is less than 1%. In addition, the Stability with Plasma [3] was 19%; with Plasma [4], less than 1%. Moreover, the PPB in the series with Plasma [5] was 89%.

`CCCNC(=O)c1coc(NC(=O)c2ccccc2Br)n1`: in series [1], the inhibition was less than 1%.
